Assay results taken from ChEMBL document CHEMBL1132961 (J Med Chem, 2000).
pEC50, pIC50, pKi: −log10 of the molar value.

How the values were obtained:
[1] = AUC value in rat; format: ADME; conditions: plasma
Method in brief: (§1)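 Rats given 10 mg/kg orally in NaOH solution buffered to pH 7.4. Plasma Cmax, T1/2 and AUC determined.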

[2] = test system: Human immunodeficiency virus 1; assay: Effective concentration at which 50% of the HIV-IIIB-infected human lymphocyte-derived CEM cells protected from HIV-1 infection
[3] = (§2) Concentration which elicits cytotoxicity in 50% of uninfected human lymphocyte derived CEM cells; format: cell-based, CCRF-CEM; conditions: uninfected CCRF-CEM cells, read-out: TC50 (the source's name)
Method in brief: (§3)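 Cytotoxicity measured in uninfected human lymphocyte-derived CEM cells by XTT protocol.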

[4] = AUC value in mice; format: ADME, organism-based; conditions: mouse, plasma
Method in brief: (§4)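 Mice dosed orally by gavage at 25 mg/kg. Vehicle was usually 20% 0.1 N NaOH/80% 0.5% methylcellulose, and in two cases 20% 0.1 N NaOH/80% PEG 400. Plasma Cmax and AUC measured; AUC not determined where Cmax was too low.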

[5] = target: T1, Human immunodeficiency virus type 1 protease (Human immunodeficiency virus 1, UniProt Q72874); assay: Tested for binding affinity against HIV protease
[6] = Tested for maximum plasma concentration in rats; format: ADME, organism-based; conditions: rat; method in brief: as §1
[7] = Half-life period in rat; format: ADME, organism-based; conditions: in vivo; method in brief: as §1
[8] = Tested for maximum plasma concentration in mice; format: ADME, organism-based; conditions: mouse; method in brief: as §4
[9] = Effective concentration required for antiviral activity against HIV-1 RoJo in PBMC cells; format: functional, cell-based; conditions: Homo sapiens
Method in brief: (§5)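 PBMC cells infected with HIV-1 clinical isolates, using an XTT cytopathic assay similar to the CEM assay. EC50 read as protection from viral cytopathic effect.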

[10] = Effective concentration required for antiviral activity against HIV-1 TEKI in PBMC cells; format: functional, cell-based; conditions: Homo sapiens; method in brief: as §5
[11] = Effective concentration required for antiviral activity against HIV-1 SLKA in PBMC cells; format: functional, cell-based; conditions: Homo sapiens; method in brief: as §5
[12] = Tested for cytotoxic activity against HIV-1 144-44 in PBMC cells; format: cell-based; conditions: human, read-out: TC50 (the source's name)
[13] = Effective concentration required for antiviral activity against HIV-1 WeJo in PBMC cells; format: functional, cell-based; conditions: Homo sapiens; method in brief: as §5
[14] = (§6) Effective concentration required for antiviral activity against HIV-1 144-44 in PBMC cells; format: functional, cell-based; conditions: Homo sapiens; method in brief: as §5
[15] = target: T1, Human immunodeficiency virus type 1 protease; assay: Tested for binding affinity against protease
[16] = target: T1, Human immunodeficiency virus type 1 protease; assay: Activity of potent nonpeptidic inhibitor against protease
Method in brief: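 Incubated with 40 µM His-Lys-Ala-Arg-Val-Leu-(p-NO₂-Phe)-Glu-Ala-Nle-Ser-NH₂ in 1.0% DMSO, pH 6.2 MES buffer (DTT, NaCl, EDTA, PEG 8000) for 60 min at 37 °C, then TFA quench. Substrate and product separated by reverse-phase HPLC, read at 220 nm. % control = conversion with inhibitor / conversion without × 100; IC50 derived.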

[17] = (§7) Effective concentration required for antiviral activity against HIV-1 1002-60 in PBMC cells; format: functional, cell-based; conditions: Homo sapiens; method in brief: as §5
[18] = (§8) Effective concentration required for antiviral activity against HIV-1 1026-60 in PBMC cells; format: functional, cell-based; conditions: Homo sapiens; method in brief: as §5
[19] = Tested for cytotoxic activity against HIV-1 1002-60 in PBMC cells; format: cell-based; conditions: human, read-out: TC50 (the source's name)
[20] = Tested for cytotoxic activity against HIV-1 1026-60 in PBMC cells; format: cell-based; conditions: human, read-out: TC50 (the source's name)
[21] = test system: PBMC; assay: as §7; format: functional, cell-based; conditions: Homo sapiens; method in brief: as §5
[22] = test system: PBMC; assay: as §8; format: functional, cell-based; conditions: Homo sapiens; method in brief: as §5
[23] = target: T2, CYP2D6 (Homo sapiens, UniProt P10635); assay: Residual activity of cytochrome P4502D6 at 10 uM
T2 sequence (P10635 whole entry): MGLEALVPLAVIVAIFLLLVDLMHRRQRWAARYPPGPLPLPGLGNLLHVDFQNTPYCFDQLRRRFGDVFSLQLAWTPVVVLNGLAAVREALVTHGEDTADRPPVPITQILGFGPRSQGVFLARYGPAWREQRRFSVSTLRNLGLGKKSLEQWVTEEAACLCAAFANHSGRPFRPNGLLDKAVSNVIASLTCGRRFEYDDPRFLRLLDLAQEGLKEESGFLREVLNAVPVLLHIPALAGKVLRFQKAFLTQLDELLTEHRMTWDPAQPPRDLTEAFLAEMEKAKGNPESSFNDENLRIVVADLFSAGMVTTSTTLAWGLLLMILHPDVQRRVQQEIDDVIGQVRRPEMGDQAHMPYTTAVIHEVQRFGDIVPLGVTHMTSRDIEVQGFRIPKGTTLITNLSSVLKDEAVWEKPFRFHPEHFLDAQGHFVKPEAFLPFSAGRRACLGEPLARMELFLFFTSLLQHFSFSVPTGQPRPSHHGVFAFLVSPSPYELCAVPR

[24] = target: T3, CYP2C9 (Homo sapiens, UniProt P11712); assay: Residual activity of cytochrome P450 2C9 at 1 uM
T3 sequence (P11712 whole entry): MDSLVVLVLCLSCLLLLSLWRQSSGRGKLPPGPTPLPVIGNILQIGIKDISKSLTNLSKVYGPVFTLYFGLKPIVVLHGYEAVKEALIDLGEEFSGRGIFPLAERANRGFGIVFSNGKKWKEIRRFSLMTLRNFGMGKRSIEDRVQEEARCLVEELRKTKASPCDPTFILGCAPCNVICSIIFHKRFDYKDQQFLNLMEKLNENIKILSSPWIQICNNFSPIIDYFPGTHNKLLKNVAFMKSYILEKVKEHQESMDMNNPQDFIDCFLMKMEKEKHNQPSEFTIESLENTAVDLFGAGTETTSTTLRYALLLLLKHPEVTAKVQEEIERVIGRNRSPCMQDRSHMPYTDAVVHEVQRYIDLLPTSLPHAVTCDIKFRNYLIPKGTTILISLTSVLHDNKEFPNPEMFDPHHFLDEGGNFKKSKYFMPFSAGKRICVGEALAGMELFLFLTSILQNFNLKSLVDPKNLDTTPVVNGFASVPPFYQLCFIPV

[25] = target: T2, CYP2D6; assay: Residual activity of cytochrome P4502D6 at 1 uM
[26] = target: T2, CYP2D6; assay: Residual activity of cytochrome P4502D6 at 100 uM
[27] = target: T3, CYP2C9; assay: Residual activity of cytochrome P450 2C9 at 100 uM
[28] = target: T3, CYP2C9; assay: Residual activity of cytochrome P450 at 10 uM
[29] = test system: PBMC; assay: as §6; format: functional, cell-based; conditions: Homo sapiens; method in brief: as §5
[30] = test system: CCRF-CEM; assay: as §2; format: cell-based; conditions: ccrf-cem, read-out: TC50 (the source's name); method in brief: as §3
[31] = target: T4, CYP3A4 (Homo sapiens, UniProt P08684); assay: Residual activity of cytochrome P4503A4 at 10 uM
T4 sequence (P08684 whole entry): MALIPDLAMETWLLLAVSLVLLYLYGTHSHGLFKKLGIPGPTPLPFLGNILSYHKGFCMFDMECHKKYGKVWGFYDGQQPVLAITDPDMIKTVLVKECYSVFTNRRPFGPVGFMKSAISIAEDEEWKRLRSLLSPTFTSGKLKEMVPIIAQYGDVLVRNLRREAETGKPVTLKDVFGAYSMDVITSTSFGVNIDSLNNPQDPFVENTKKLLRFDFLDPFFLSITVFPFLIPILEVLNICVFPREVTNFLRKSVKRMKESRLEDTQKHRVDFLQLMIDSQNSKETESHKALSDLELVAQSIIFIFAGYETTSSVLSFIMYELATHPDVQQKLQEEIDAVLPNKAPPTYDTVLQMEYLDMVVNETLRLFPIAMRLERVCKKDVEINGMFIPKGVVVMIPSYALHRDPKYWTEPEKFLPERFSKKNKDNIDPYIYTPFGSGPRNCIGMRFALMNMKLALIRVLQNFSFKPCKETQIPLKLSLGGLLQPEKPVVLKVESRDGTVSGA

[32] = target: T4, CYP3A4; assay: Residual activity of cytochrome P4503A4 at 100 uM
[33] = target: T4, CYP3A4; assay: Residual activity of cytochrome P4503A4 at 1 uM
[34] = Human immunodeficiency virus 1, CCRF-CEM
[35] = pooled result: one value given for 5 cell lines, strains, targets or settings

Cc1cc(SC2=C(O)O[C@](CCc3ccc(O)cc3)(C(C)C)CC2=O)c(C(C)(C)C)cc1OS(C)(=O)=O
AUC [1]: 5390 ng·h/mL
pEC50 [2, 34]: 6.28
CC50 [3]: 80 µM
AUC [4]: 5400 ng·h/mL
pKi [5]: 10.52
Cmax [6]: 6.54 µM
half-life [7]: 56.4 min
Cmax [8]: 6.54 µM

Cc1cc(SC2=C(O)O[C@](CCc3ccccc3)(C(C)C)CC2=O)c(C(C)(C)C)cc1NS(=O)(=O)c1ccc(C(F)(F)F)cn1
AUC [1]: 6700 ng·h/mL
pEC50 [2, 34]: 6.35
CC50 [3]: 65 µM
AUC [4]: 22000 ng·h/mL
pKi [5]: 9.51
Cmax [6]: 3.5 µM
half-life [7]: 138 min
Cmax [8]: 9.2 µM

Cc1cc(SC2=C(O)O[C@](CCc3ccccc3)(C(C)C)CC2=O)c(C(C)(C)C)cc1NS(=O)(=O)c1ccc(C#N)cc1
pEC50 [9]: 6.92
pEC50 [10]: 7.00
AUC [1]: 10000 ng·h/mL
pEC50 [2, 34]: 6.66
CC50 [3]: 31 µM
pEC50 [11]: 6.92
pKi [5]: 9.70
Cmax [6]: 3.96 µM
CC50 [12, 35]: 55.6 µM
pEC50 [13]: 6.96
half-life [7]: 342 min
Cmax [8]: 10.3 µM
pEC50 [14]: 6.24

Cc1cc(SC2=C(O)OC(CCc3ccccc3)(C(C)C)CC2=O)c(C(C)(C)C)cc1NS(=O)(=O)c1ccc(C(F)(F)F)cc1 (stereo not drawn)
pKi [15]: 7.57
pEC50 [2, 34]: 6.15
CC50 [3]: 24 µM

Cc1cc(SC2=C(O)OC(CCc3ccc(O)cc3)(C(C)C)CC2=O)c(C(C)(C)C)cc1NS(=O)(=O)c1ccccc1 (stereo not drawn)
pEC50 [2, 34]: 5.85
CC50 [3]: 74 µM
pKi [5]: 9.28
pIC50 [16]: 8.74

Cc1cc(SC2=C(O)OC(CCc3ccccc3)(C(C)C)CC2=O)c(C(C)(C)C)cc1NS(=O)(=O)c1ccc(C(F)(F)F)cn1 (stereo not drawn)
pEC50 [17]: 6.21
pEC50 [9]: 6.17
pEC50 [10]: 6.09
pEC50 [18]: 6.57
pEC50 [2, 34]: 6.22
CC50 [3]: 66 µM
pEC50 [11]: 6.15
pKi [5]: 8.98
CC50 [12, 35]: > 100 µM
pEC50 [13]: 6.16
pEC50 [14]: 6.59
CC50 [19]: > 100 µM
CC50 [20]: > 100 µM

CC(C)(C)NC(=O)[C@@H]1CN(Cc2cccnc2)CCN1C[C@@H](O)C[C@@H](Cc1ccccc1)C(=O)N[C@H]1c2ccccc2C[C@H]1O
pEC50 [21]: < 4.00
pEC50 [22]: 4.78
residual activity at 10 µM [23]: 82%
residual activity at 1 µM [24]: 93%
residual activity at 1 µM [25]: 100%
CC50 [12]: > 100 µM
residual activity at 100 µM [26]: 31%
residual activity at 100 µM [27]: 68%
residual activity at 10 µM [28]: 89%
pEC50 [29]: 5.52
CC50 [19]: > 100 µM
CC50 [20]: > 100 µM

CCNS(=O)(=O)Oc1cc(C(C)(C)C)c(SC2=C(O)OC(CCc3ccccc3)(C(C)C)CC2=O)cc1C (stereo not drawn)
pEC50 [2, 34]: 6.10
CC50 [3]: 67 µM
Cmax [8]: 0.62 µM

Cc1cc(SC2=C(O)O[C@](CCc3ccc(O)cc3)(C(C)C)CC2=O)c(C(C)(C)C)cc1N (stereo in doubt; 1R)
pEC50 ([2]; ccrf-cem): 4.04
CC50 [30]: 215 µM

Cc1cc(SC2=C(O)O[C@](CCc3ccc(O)cc3)(C(C)C)CC2=O)c(C(C)(C)C)cc1N (stereo in doubt; 1S)
pEC50 [17]: 6.13
pEC50 [9]: 6.70
pEC50 [10]: 6.23
pEC50 [18]: 6.51
pEC50 ([2]; ccrf-cem): 6.31
residual activity at 10 µM [23]: 95%
residual activity at 10 µM [31]: 96.8%
CC50 [3]: 215 µM
residual activity at 1 µM [24]: 93.2%
pEC50 [11]: 6.66
residual activity at 100 µM [32]: 41.1%
AUC [4]: 46300 ng·h/mL
residual activity at 1 µM [25]: 105%
CC50 [12, 35]: > 100 µM
pEC50 [13]: 6.60
residual activity at 100 µM [26]: 56.7%
residual activity at 100 µM [27]: 21.6%
residual activity at 1 µM [33]: 103%
residual activity at 10 µM [28]: 75.5%
pEC50 [14]: 6.62
CC50 [19]: > 100 µM
CC50 [20]: > 100 µM
